Source: ChEMBL document CHEMBL5058577, “EUbOPEN Chemogenomics Library 2 (Multiplex)” (2022)

Test system: HEK-293T
Experiment: Multiplex assay against HEK293T
Type: toxicity, cell-based
Details: human
Outline: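 Phenotypes for tubulin, mitochondrial mass and membrane permeability are expressed as per cents of healthy-nucleus cells. Cells were stained live at seeding with Hoechst33342, BioTracker Green Microtubule Cytoskeleton Dye, MitoTracker Red and Annexin V Alexa Fluor 680, then imaged after compound addition on a CQ1 microscope at 37°C and 5% CO2. Machine-learning gating in CellPathfinder separated Hoechst high-intensity objects from normal cells, divided normal cells by nuclear state (healthy, pyknosed, fragmented) and divided pyknosed cells into mitotic or apoptotic.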

[1] = 12 h, 1 µM, compound concentration 1 uM, replicate 1
[2] = 12 h, 1 µM, compound concentration 1 uM, replicate 2
[3] = 12 h, 10 µM, compound concentration 10 uM, replicate 1
[4] = 12 h, 10 µM, compound concentration 10 uM, replicate 2
[5] = 24 h, 1 µM, compound concentration 1 uM, replicate 1
[6] = 24 h, 1 µM, compound concentration 1 uM, replicate 2
[7] = 24 h, 10 µM, compound concentration 10 uM, replicate 1
[8] = 24 h, 10 µM, compound concentration 10 uM, replicate 2
[9] = 48 h, 1 µM, compound concentration 1 uM, replicate 1
[10] = 48 h, 1 µM, compound concentration 1 uM, replicate 2
[11] = 48 h, 10 µM, compound concentration 10 uM, replicate 1
[12] = 48 h, 10 µM, compound concentration 10 uM, replicate 2

O=C(NCCNCC(O)COc1ccc(O)cc1)N1CCOCC1.O=C(NCCNCC(O)COc1ccc(O)cc1)N1CCOCC1.O=C(O)/C=C/C(=O)O (stereo unspecified) [XAMOTEROL FUMARATE]
Population Apoptotic (%) [1]: 39%
Population Fragmented Nuclei (%) [1]: 5%
Population Healthy Nuclei (%) [1]: 79%
Population Hoechst High Intensity Objects (%) [1]: 4%
Population Membrane Permeable-Phenotype (%) [1]: 0%
Population Mitochondria Different-Phenotype (%) [1]: 39%
Population Mitotic Cells (%) [1]: 60%
Population Normal (%) [1]: 95%
Population Pyknosed Nuclei (%) [1]: 14%
Population Tubulin-Different-Phenotype (%) [1]: 26%
Total Cell Count [1]: 339
Population Apoptotic (%) [2]: 60%
Population Healthy Nuclei (%) [2]: 76%
Population Hoechst High Intensity Objects (%) [2]: 14%
Population Mitochondria Different-Phenotype (%) [2]: 57%
Population Mitotic Cells (%) [2]: 39%
Population Normal (%) [2]: 85%
Population Pyknosed Nuclei (%) [2]: 17%
Population Tubulin-Different-Phenotype (%) [2]: 21%
Total Cell Count [2]: 271
Population Apoptotic (%) [3]: 35%
Population Fragmented Nuclei (%) [3]: 7%
Population Healthy Nuclei (%) [3]: 83%
Population Hoechst High Intensity Objects (%) [3]: 6%
Population Membrane Permeable-Phenotype (%) [3]: 0%
Population Mitochondria Different-Phenotype (%) [3]: 39%
Population Mitotic Cells (%) [3]: 65%
Population Normal (%) [3]: 93%
Population Pyknosed Nuclei (%) [3]: 8%
Population Tubulin-Different-Phenotype (%) [3]: 19%
Total Cell Count [3]: 499
Population Apoptotic (%) [4]: 29%
Population Fragmented Nuclei (%) [4]: 4%
Population Healthy Nuclei (%) [4]: 86%
Population Hoechst High Intensity Objects (%) [4]: 5%
Population Mitochondria Different-Phenotype (%) [4]: 62%
Population Mitotic Cells (%) [4]: 70%
Population Normal (%) [4]: 94%
Population Pyknosed Nuclei (%) [4]: 9%
Population Tubulin-Different-Phenotype (%) [4]: 23%
Total Cell Count [4]: 406
Population Apoptotic (%) [5]: 26%
Population Fragmented Nuclei (%) [5]: 8%
Population Healthy Nuclei (%) [5]: 78%
Population Hoechst High Intensity Objects (%) [5]: 6%
Population Membrane Permeable-Phenotype (%) [5]: 0%
Population Mitochondria Different-Phenotype (%) [5]: 18%
Population Mitotic Cells (%) [5]: 73%
Population Normal (%) [5]: 93%
Population Pyknosed Nuclei (%) [5]: 12%
Population Tubulin-Different-Phenotype (%) [5]: 17%
Total Cell Count [5]: 475
Population Apoptotic (%) [6]: 45%
Population Fragmented Nuclei (%) [6]: 9%
Population Healthy Nuclei (%) [6]: 80%
Population Hoechst High Intensity Objects (%) [6]: 13%
Population Mitochondria Different-Phenotype (%) [6]: 38%
Population Mitotic Cells (%) [6]: 54%
Population Normal (%) [6]: 86%
Population Pyknosed Nuclei (%) [6]: 10%
Population Tubulin-Different-Phenotype (%) [6]: 15%
Total Cell Count [6]: 366
Population Apoptotic (%) [7]: 21%
Population Fragmented Nuclei (%) [7]: 9%
Population Healthy Nuclei (%) [7]: 79%
Population Hoechst High Intensity Objects (%) [7]: 5%
Population Membrane Permeable-Phenotype (%) [7]: 0%
Population Mitochondria Different-Phenotype (%) [7]: 25%
Population Mitotic Cells (%) [7]: 78%
Population Normal (%) [7]: 94%
Population Pyknosed Nuclei (%) [7]: 11%
Population Tubulin-Different-Phenotype (%) [7]: 12%
Total Cell Count [7]: 632
Population Apoptotic (%) [8]: 33%
Population Fragmented Nuclei (%) [8]: 7%
Population Healthy Nuclei (%) [8]: 85%
Population Hoechst High Intensity Objects (%) [8]: 4%
Population Mitochondria Different-Phenotype (%) [8]: 42%
Population Mitotic Cells (%) [8]: 66%
Population Normal (%) [8]: 95%
Population Pyknosed Nuclei (%) [8]: 7%
Population Tubulin-Different-Phenotype (%) [8]: 17%
Total Cell Count [8]: 542
Population Apoptotic (%) [9]: 21%
Population Fragmented Nuclei (%) [9]: 14%
Population Healthy Nuclei (%) [9]: 77%
Population Hoechst High Intensity Objects (%) [9]: 2%
Population Membrane Permeable-Phenotype (%) [9]: 2%
Population Mitochondria Different-Phenotype (%) [9]: 11%
Population Mitotic Cells (%) [9]: 78%
Population Normal (%) [9]: 97%
Population Pyknosed Nuclei (%) [9]: 7%
Population Tubulin-Different-Phenotype (%) [9]: 9%
Total Cell Count [9]: 918
Population Apoptotic (%) [10]: 41%
Population Fragmented Nuclei (%) [10]: 11%
Population Healthy Nuclei (%) [10]: 81%
Population Hoechst High Intensity Objects (%) [10]: 4%
Population Membrane Permeable-Phenotype (%) [10]: 0%
Population Mitochondria Different-Phenotype (%) [10]: 18%
Population Mitotic Cells (%) [10]: 58%
Population Normal (%) [10]: 95%
Population Pyknosed Nuclei (%) [10]: 6%
Population Tubulin-Different-Phenotype (%) [10]: 10%
Total Cell Count [10]: 526
Population Apoptotic (%) [11]: 17%
Population Fragmented Nuclei (%) [11]: 15%
Population Healthy Nuclei (%) [11]: 79%
Population Hoechst High Intensity Objects (%) [11]: 0%
Population Membrane Permeable-Phenotype (%) [11]: 1%
Population Mitochondria Different-Phenotype (%) [11]: 13%
Population Mitotic Cells (%) [11]: 82%
Population Normal (%) [11]: 99%
Population Pyknosed Nuclei (%) [11]: 5%
Population Tubulin-Different-Phenotype (%) [11]: 6%
Total Cell Count [11]: 1116
Population Apoptotic (%) [12]: 25%
Population Fragmented Nuclei (%) [12]: 16%
Population Healthy Nuclei (%) [12]: 77%
Population Hoechst High Intensity Objects (%) [12]: 2%
Population Membrane Permeable-Phenotype (%) [12]: 0%
Population Mitochondria Different-Phenotype (%) [12]: 16%
Population Mitotic Cells (%) [12]: 74%
Population Normal (%) [12]: 97%
Population Tubulin-Different-Phenotype (%) [12]: 10%
Total Cell Count [12]: 827
